# Compound activity deposited in PubChem BioAssay by several laboratories.
# ROMK mod – ROMK potassium channel modulators, primary screen, cell-based, thallium flux, MLSMR library | Tet-inducible ROMK, thallium flux fluorescence; actives lie on both sides | AID 1918, 2009 | 130,000 tested, 2% active | ATP-sensitive inward rectifier potassium channel 1 (Homo sapiens), P48048 | B-score at 10 µM;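 active = signal ratio slope over the read window, or its plate-corrected B-score, at least 3 SD from the plate mean, either direction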;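 also: B-score of the F/F0 ratio slope over 7 to 12 s after thallium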
# Target sequence (P48048 whole entry, looked up): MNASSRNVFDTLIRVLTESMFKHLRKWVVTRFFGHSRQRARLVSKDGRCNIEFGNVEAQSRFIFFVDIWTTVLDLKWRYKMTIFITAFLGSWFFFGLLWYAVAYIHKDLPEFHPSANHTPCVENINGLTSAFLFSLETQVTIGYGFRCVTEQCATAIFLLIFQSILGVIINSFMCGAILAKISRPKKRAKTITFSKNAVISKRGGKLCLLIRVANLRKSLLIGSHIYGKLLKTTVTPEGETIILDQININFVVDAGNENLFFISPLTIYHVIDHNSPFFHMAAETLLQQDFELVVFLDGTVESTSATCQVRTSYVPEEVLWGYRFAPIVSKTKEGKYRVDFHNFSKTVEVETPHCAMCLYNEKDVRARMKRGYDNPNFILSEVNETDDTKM
# Redox H2O2 prof – compounds producing H2O2 with reducing agent – biochemical, NIH compound library profiling, artefact control for MLSCN library redox annotation, primary screen. activation, % at 10 µM. DTT-dependent redox cycling H2O2, phenol red/HRP absorbance; 100% = 100 µM peroxide control, 0% = buffer. 200,000 tested, 0.03% active;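 active = activation of at least 50% relative to the plate's high and low controls in the primary single-dose screen; inactive = activation below 50%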;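 also: compound incubated with DTT at 0.8 mM final as the reducing agent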
# Cl transport mod – KCC2 cotransporter modulators, thallium flux, primary screen, cell-based, HEK293 KCC2, FluoZin-2 fluorescence, MLSMR; KCC2 cells, thallium flux FluoZin-2 fluorescence; 190,000 tested, 2.2% active; Solute carrier family 12 member 5 (Homo sapiens), Q9H2X9; B-score of Tl+ flux slope (higher = more flux/activation; lower = inhibition) at 10 µM;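 active = thallium flux slope and its plate-corrected score both differing from the plate sample mean at a set confidence after two filtering rounds, in either direction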;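 also: slope of fluorescence scaled to starting intensity during 10 to 20 s after thallium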
# bCat nuc transl – modulators of beta-catenin nuclear translocation, primary screen, imaging, HeLa cells, immunofluorescence, high-content; 190,000 tested, 0.3% active; AID 1665, 2009; nuclear translocation activity, % at 5 µM;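 active = nuclear translocation activity above 50% at 5 µM, with a well cell count of 50 or more; inconclusive = wells under 50 cells across six images, flagged as toxic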;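 also: per-cell ratio of nuclear to cytoplasmic median beta-catenin stain intensity; plate controls were DMSO negative control for no effect and GSK-3 inhibitor IX positive control for full effect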
#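 assay system = human HeLa cells, endogenous beta-catenin | times = compound treatment 24 h, 37°C, 5% CO2 | detection = Anti-beta-catenin immunofluorescence on PFA-fixed, Triton-permeabilized cells, DAPI nuclei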
# MT stabilizer – microtubule stabilizers in HeLa cells, primary screen, imaging, high-content imaging | HeLa tubulin immunostaining HCS, 24 h; share of cells brighter than vehicle mean+2SD | 200,000 tested, 0.83% active | % tubulin-high responders, % at 10 µM;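 active = plate Z-score above 3 for both tubulin-high and condensed-nucleus cell shares, with cell loss under 80%, at 10 µM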;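 also: anti alpha tubulin signal scored within the nucleus-defined area of each cell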
# KCC2 sec1 – KCC2 modulators in sodium-free buffer, confirmation, cell-based, HEK293 KCC2, thallium flux, secondary assay. shares compounds with Cl transport mod. FluoZin2 fluorescence; hits give high values. normalised thallium flux (F/F0 slope) at 10 µM. 3,700 tested, 15% active. AID 1713, 2009;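 active = thallium flux slope above the same plate's solvent-only control mean plus 3 SD; inconclusive = the two replicate wells disagree; inactive = no significant difference from solvent-only control wells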
# KCC2 bumet counter – thallium flux persisting under bumetanide in KCC2 cells, confirmation, counter-screen for KCC2 modulator project, cell-based, HEK293 KCC2, FluoZin2, secondary assay 3 | HEK293-KCC2 + bumetanide/ouabain; hits give high values | AID 1714, 2009 | 3,700 tested, 49% active | shares compounds with Cl transport mod | normalized thallium flux at 10 µM;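 active = thallium entry rate above the same plate's blocked-transporter control wells by more than 3 SD; inconclusive = the two repeat wells disagree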;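 also: raw slope of fluorescence over initial fluorescence between 10 and 20 s after thallium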
# KCC2 secondary2 – KCC2 modulators without ouabain present, confirmation, cell-based, HEK293 KCC2, thallium flux, FluoZin2, secondary assay 2. shares compounds with Cl transport mod. thallium flux FluoZin2 fluorescence; actives lie on both sides; F/F0 rise rate, 10–20 s post-thallium. normalized thallium flux at 10 µM. 3,700 tested, 23% active;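 active = thallium flux slope more than 3 SD above or below the plate's solvent-only control mean, mostly below; inconclusive = the two repeat wells disagreed; inactive = no significant shift from solvent-only controls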;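 also: raw slope with 0.1% DMSO as baseline and bumetanide as block control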
# HEK counter1 – thallium flux modulation in parental HEK cells, confirmation, counter-screen for KCC2 modulator project, cell-based, counterscreen 1. shares compounds with Cl transport mod. thallium flux rate (normalised fluorescence) at 10 µM. 3,700 tested, 46% active. HEK293 parental cells, thallium flux FluoZin2, ouabain; baseline-ratio fluorescence slope, 10–20 s after thallium;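 active = thallium flux rate significantly above the same plate's solvent-only control wells, beyond their mean plus 3 SD; inconclusive = the two replicate wells gave conflicting results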
# KCC2 ouabain – KCC2 inhibitors and activators, ouabain retest, confirmation, HEK-KCC2 cells | shares compounds with Cl transport mod | HEK293-KCC2, thallium flux FluoZin2 fluorescence; bidirectional: low = inhibitor, high = activator | raw Tl+ flux slope (below DMSO = inhibition, above = activation) at 10 µM | AID 1717, 2009 | 3,700 tested, 48% active;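 active = thallium flux slope beyond 3 SD from same-plate DMSO control mean in most replicates, usually higher, sometimes lower; inconclusive = repeat tests gave conflicting results; inactive = no significant difference from controls in most replicates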;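 also: slope of initial-normalized fluorescence between seconds 10 and 20 after thallium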
# HEK counter2 – native HEK Tl+ uptake effects, second counter-screen – HEK cells, counterscreen 2, counter-screen for KCC2 modulator project, confirmation; HEK293 parental, thallium flux FluoZin-2 fluorescence slope; 3,700 tested, 33% active; shares compounds with Cl transport mod; AID 1718, 2009; thallium flux slope at 10 µM;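 active = thallium flux slope above the same plate's solvent-control mean plus 3 SD in both duplicate wells; inconclusive = duplicate wells that disagreed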;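 also: run without ouabain in cells lacking the KCC2 cotransporter; slope of fluorescence scaled to its starting value between 10 and 20 s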
# * hit, by the source's call; ? = inconclusive; . = not tested or not shown. Most compounds without a hit are left out; they make up all but 3.7% or so of the library.
SMILES,ROMK mod,Redox H2O2 prof,Cl transport mod,bCat nuc transl,MT stabilizer,KCC2 sec1,KCC2 bumet counter,KCC2 secondary2,HEK counter1,KCC2 ouabain,HEK counter2
Clc1ccc(-c2nnc3sc(-c4ccc(Br)o4)nn23)c(Cl)c1,.,0.6,-0.51,3.2,2.4,.,.,.,.,.,.
O=C(O)CNC(=O)/C=C/c1ccc(Cl)cc1Cl,0.124,-0.3,0.881,-0.3,7.3,.,.,.,.,.,.
CC(=O)c1cccc(NC(=S)NC(=O)c2ccccc2C)c1,0.155,-0.1,2.74,0.9,2.8,.,.,.,.,.,.
Cc1cccc(NC(=S)Nc2ccc(N3CCOCC3)cc2)c1C,.,0.4,1.6,4.2,4.8,.,.,.,.,.,.
Cc1ccccc1-n1c(-c2csc(C)c2C)n[nH]c1=S,.,-0.3,2.36,-1.3,2.7,.,.,.,.,.,.
CN(C)NC(=S)NC(=O)C12CC3CC(CC(C3)C1)C2,1.5,0.5,0.262,-2.5,4.0,.,.,.,.,.,.
S=C(NCc1cccs1)Nc1ccc(Br)cc1Cl,-1.04,-0.5,4.67*,-2.4,4.0,0.00751,0.0095*,0.0312,0.0109*,0.0183,0.0124*
C=CCN1C(=O)CS/C1=N\N=C\c1cccc([N+](=O)[O-])c1,-0.0488,-0.2,0.624,-0.1,1.9,.,.,.,.,.,.
Nc1ccc(SCC(=O)Nc2cccc([N+](=O)[O-])c2)cc1,0.439,-1.5,-0.676,1.0,1.9,.,.,.,.,.,.
Cc1cc(-c2cccs2)c(C#N)c(=S)[nH]1,0.23,.,32.5*,2.1,.,0.0242*,0.0343*,?,?,0.038*,?
CC(=O)c1sc(-c2ccc(F)cc2)cc1NS(=O)(=O)c1ccccc1,.,.,9.05*,-1.5,.,0.00888,0.0158*,0.0333,0.0153*,?,?
O=C(NC1CCCC1)c1sc(=S)n2c1[nH]c(=O)c1ccccc12,-1.42,1.7,23.8*,-0.5,4.1,0.0155*,0.0522*,0.0301,0.0243*,0.0451*,0.0136*
COc1cc(NC(=O)c2ccco2)c(OC)cc1NC(=O)CCC(=O)Nc1cc(C)ccc1C,0.383,2.7,0.409,-1.5,5.2,.,.,.,.,.,.
CCOc1ccc(OCC)c(S(=O)(=O)NC2CC(C)(C)NC(C)(C)C2)c1,-0.00304,1.2,-0.0647,1.0,2.0,.,.,.,.,.,.
COC(=O)C1=C(C)N(C2CCCCC2)C(=O)C1,.,0.5,6.24*,0.2,4.0,0.00699,0.0068,0.0288,0.00698,0.0189,0.00903
O=c1c2sc3ccccc3c2[nH]c(=S)n1CCN1CCOCC1,1.9,-0.6,8.63*,-0.9,1.7,0.0165,0.0165*,0.0331,0.0191*,0.0245*,0.0195*
O=C(COC(=O)Cn1cnc2ccccc2c1=O)Nc1ccccc1Sc1ccc(Cl)cc1,-0.151,-0.2,-0.611,0.7,3.0,.,.,.,.,.,.
CCNc1nc(NC(C)(C)C)nc(Oc2ccc(=O)n(-c3ccccc3)n2)n1,0.604,-0.5,-0.983,0.1,1.5,.,.,.,.,.,.
Cc1cc2c(cc1C)NC(c1nc3ccccc3[nH]1)C1=C(CC(C)(C)CC1=O)N2 (configuration not stated),.,2.0,-3.76*,-2.1,3.3,0.0103,0.00522,0.036,0.00396,0.0204,0.0109
COc1ccc2[nH]c(=O)c(CN(Cc3ccccc3OC)Cc3nnnn3CC3CCCO3)cc2c1 (configuration not stated),.,1.5,8.65*,0.3,3.4,0.00975,0.00512,0.0307,0.00734,0.0291,0.0103
Cn1c(=O)c2c(nc(SCC(=O)NCc3ccco3)n2C)n(C)c1=O,0.372,-1.7,5.08*,-1.2,3.7,0.0066,0.00366,0.032,0.00735,0.0183,0.00973
C/C(=N\NC(=O)c1c(Br)c(C)nn1C)c1cccc(NC(=O)C2CCC2)c1,.,-11.8,-5.16*,.,4.6,0.00553,0.0047,0.0268,0.00706,0.0166,0.00962
COCCCNCC(=O)Nc1ccc(OC(F)(F)F)cc1,.,-1.2,3.65*,-0.9,4.8,0.00911,0.00622,0.0295,0.00715,0.0269,0.0098
Cc1cccc(NC(=O)CSc2nnc([C@@H](N)Cc3ccccc3)o2)c1C,.,-5.1,-2.5,-2.8,3.0,.,.,.,.,.,.
Cc1nn(-c2ccccc2)nc1C(=O)NNC(=O)c1cccc2ccccc12,-0.435,.,68.9*,0.1,.,0.0238*,0.154*,0.0372,0.0746*,0.0996*,0.0243*
Cc1ccc(C(=O)/C=C/c2cn(CC(O)CN3CCOCC3)c3ccccc23)cc1 (configuration not stated),-1.7,-0.2,3.76,10.1,4.2,.,.,.,.,.,.
O=C1COc2ccc(C(=O)CSc3nc4ccccc4c(=O)n3-c3ccc(Cl)c(Cl)c3)cc2N1,-0.496,0.6,2.48*,2.7,7.0,?,0.0188*,0.0327,0.0102*,0.0227,?
O=C(CN1C(=O)C2CC=CCC2C1=O)Nc1nc2ccccc2s1 (configuration not stated),1.22,-1.1,-0.636,-0.4,1.4,.,.,.,.,.,.
CCN1C/C(=C/c2ccc(N3CCOCC3)cc2)C(=O)/C(=C/c2ccc(N3CCOCC3)cc2)C1,.,0.1,-5.42*,15.5,9.8,0.00364*,0.00161*,0.0297*,?,0.00886*,0.0105
